Results from ChEMBL document CHEMBL4354848, “Molecular Design and Synthesis of Ivermectin Hybrids Targeting Hepatic and Erythrocytic Stages of Plasmodium Parasites” (J Med Chem, 2020).
Calls of active or inactive are those of the source. The rule behind the calls is not given here.

How the values were obtained:
Plasmodium berghei [1] = assay: Antiplasmodial activity against luciferase expressing Plasmodium berghei sporozoites infected in human HuH7 cells assessed as reduction in parasite load preincubated for 1 hr followed by parasite infection and measured after 46 hrs by bioluminescence assay; type: functional, organism-based
Summary of the method: (§1)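 Huh7 hepatoma cells seeded at 1x10^4/well, left overnight at 37 °C, 5% CO2. Serial dilutions from 10 mM DMSO stocks in medium with gentamicin and amphotericin B added 1 h before 1x10^4 firefly luciferase-expressing P. berghei sporozoites from An. stephensi salivary glands. Spin 1800 xg for 5 min, then culture. Parasite load read by bioluminescence. DMSO and atovaquone as controls. IC50 from nonlinear regression of normalized curves.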

Plasmodium berghei [2] = assay: Antiplasmodial activity against luciferase expressing Plasmodium berghei sporozoites infected in human HuH7 cells assessed as reduction in parasite load at 1 to 10 uM preincubated for 1 hr followed by parasite infection and measured after 46 hrs by bioluminescence assay; type: functional, organism-based; summary of the method: as §1
Plasmodium falciparum [3] = assay: Potency index, ratio of ivermectin IC50 to test compound IC50 for antiplasmodial activity against chloroquine-sensitive ring-stage synchronized cultures of Plasmodium falciparum NF54; type: functional
Huh-7 = assay: Cytotoxicity against human HuH7 cells infected with luciferase expressing Plasmodium berghei sporozoites assessed as reduction in cell viability preincubated for 1 hr followed by parasite infection and measured after 48 hrs by alamar blue assay; type: cell-based; conditions: huh-7, 46 h, in the assay text read “46 hrs” for “48 hrs”
Summary of the method: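 Huh7 cells were pre-treated for 1 h with serial dilutions from 10 mM DMSO stocks, then infected with luciferase-expressing P. berghei sporozoites and spun at 1800 xg for 5 min. Cultures were kept at 37 °C, 5% CO2. Viability was read by Alamar Blue added at 46 h post infection, following the manufacturer's instructions.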

Plasmodium falciparum [4] = assay: Antiplasmodial activity against chloroquine-sensitive ring-stage synchronized cultures of Plasmodium falciparum NF54 incubated for 48 hrs by SYBR green I dye based flow cytometry; type: functional, organism-based
Summary of the method: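 Ring-stage synchronized PfNF54 cultures (2.5% hematocrit, ~1% parasitemia) exposed to compounds or DMSO vehicle for 48 h at 37 °C under 5% CO2/5% O2. Stocks in DMSO diluted in RPMI 1640-based medium with Albumax, HEPES, hypoxanthine. ~800 000 cells stained with SYBR green I for 20 min in the dark; ~100,000 events counted by flow cytometry. Triplicates, at least three experiments.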

Anopheles stephensi = assay: Insecticidal activity against compound treated Balb/c mouse blood fed Anopheles stephensi assessed as effect on mosquito survival at 1 mg/kg, po administered via gavage 24 hrs prior to blood feed for 20 mins under dark condition and measured daily up to 14 days post blood feed; type: functional, organism-based
Summary of the method: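 Balb/c mice (6-8 weeks) received a single oral dose of 1 mg/kg as a suspension in sunflower oil. Controls got DMSO in sunflower oil. At 24 h, ~30 mosquitoes per mouse fed for ~20 min in the dark. Blood ingestion was confirmed visually, and survival was scored daily up to 14 days.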

Plasmodium berghei [5] = assay: Potency index, ratio of ivermectin IC50 to test compound IC50 for antiplasmodial activity against luciferase expressing Plasmodium berghei sporozoites infected in human HuH7 cells; type: functional
[6] = Plasmodium falciparum, NF54, 48 h, read-out: IC50

| IC50 (Plasmodium berghei [1]; Plasmodium berghei, Huh-7) | IC50 (Plasmodium falciparum [4]; [6]) | IC50 (Plasmodium falciparum [4]) | IC50 (Plasmodium berghei [1]) | IC50 (Plasmodium falciparum [4]; read-out: IC50) | Compound | Activity (Plasmodium berghei [2]) | Ratio IC50 (Plasmodium falciparum [3]) | Activity (Huh-7) | Activity (Anopheles stephensi) | Ratio IC50 (Plasmodium berghei [5]) |
| --- | --- | --- | --- | --- | --- | --- | --- | --- | --- | --- |
| 0.911 µM | 0.161 µM |  |  |  | CC[C@H](C)[C@H]1O[C@]2(CC[C@@H]1C)C[C@@H]1C[C@@H](C/C=C(\C)[C@@H](OC(=O)Cn3cc(COc4nc(C)c(C(=O)OC(C)C)c(-c5cccc([N+](=O)[O-])c5)n4)nn3)[C@@H](C)/C=C/C=C3\CO[C@@H]4[C@H](O)C(C)=C[C@@H](C(=O)O1)[C@]34O)O2 | Active | 3 | Non-Toxic |  |  |
| 4.56 µM |  | Not Active |  |  | CC[C@H](C)[C@H]1O[C@]2(CC[C@@H]1C)C[C@@H]1C[C@@H](C/C=C(\C)[C@@H](O)[C@@H](C)/C=C/C=C3\CO[C@@H]4[C@H](O)C(C)=C[C@@H](C(=O)O1)[C@]34O)O2 [IVM AGLYCONE] | Active |  | Non-Toxic | inactive |  |
|  |  |  |  |  | IVERMECTIN [listing 1 of 2 here] |  |  |  | Active |  |
| 0.99 µM | 0.111 µM |  |  |  | CCOC(=O)c1c(C)nc(OCc2cn(CC(=O)O[C@@H]3/C(C)=C/C[C@@H]4C[C@@H](C[C@]5(CC[C@H](C)[C@@H]([C@@H](C)CC)O5)O4)OC(=O)[C@@H]4C=C(C)[C@@H](O)[C@H]5OC/C(=C\C=C\[C@@H]3C)[C@]54O)nn2)nc1-c1ccccc1 | Active | 11 | Non-Toxic |  |  |
|  |  |  | 1.64 µM | 0.52 µM | IVERMECTIN [listing 2 of 2 here] |  |  |  |  |  |
| 0.503 µM | 0.0502 µM |  |  |  | CCOC(=O)c1c(C)nc(OCc2cn(CC(=O)O[C@@H]3/C(C)=C/C[C@@H]4C[C@@H](C[C@]5(CC[C@H](C)[C@@H]([C@@H](C)CC)O5)O4)OC(=O)[C@@H]4C=C(C)[C@@H](O)[C@H]5OC/C(=C\C=C\[C@@H]3C)[C@]54O)nn2)nc1-c1cc(OC)c(OC)cc1[N+](=O)[O-] | Active | 5 | Non-Toxic | inactive | 3 |
| 0.0007 µM |  |  |  |  | O=C1C(O)=C([C@H]2CC[C@H](c3ccc(Cl)cc3)CC2)C(=O)c2ccccc21 [ATOVAQUONE] |  |  |  |  |  |
|  |  |  |  |  | CC[C@H](C)[C@H]1O[C@]2(CC[C@@H]1C)C[C@@H]1C[C@@H](C/C=C(\C)[C@@H](OC(=O)Cn3cc(COc4nc(C)c(C(=O)OC(C)C)c(-c5cccc([N+](=O)[O-])c5)n4)nn3)[C@@H](C)/C=C/C=C3\CO[C@@H]4[C@H](O[Si](C)(C)C(C)(C)C)C(C)=C[C@@H](C(=O)O1)[C@]34O)O2 | inactive |  | Non-Toxic |  |  |
